KCNK9 inh – human KCNK9 channel inhibition; Q9NPC2; AID 488922; HEK293 KCNK9, FluxOR thallium flux fluorescence; stronger effect = lower value; B-score at 10 µM; 310,000 tested, 1.2% active;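 active = ratio B-score over 3 SD below the library mean, with starting fluorescence within 5 SD of its mean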;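 note: negative B-score means less thallium flux so channel inhibition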
KCNQ1 inh – inhibitors of human KCNQ1 potassium channel; P51787; CHO-K1 KCNQ1, FluxOR thallium flux fluorescence; stronger effect = higher value; 310,000 tested, 1.3% active; B-score at 10 µM; AID 2642;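 active = compounds whose thallium flux B-score, printed positive for inhibition, exceeds three library SD while starting fluorescence stays within three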;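 note: channel opened by potassium depolarization with thallium stimulus after 20 min compound exposure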
hERG rescue – compounds protecting human hERG from proarrhythmic drug block; 310,000 tested, 0.51% active; activation (rescue from dofetilide block), less the hit threshold, % at 10 µM; CHO-hERG, FluxOR thallium flux, dofetilide IC70 present; Q12809;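 active = activation above the mean of controls blocked by dofetilide plus 5 SD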;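 note: thallium influx through hERG after potassium depolarization seen as dye fluorescence rise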
Kir21 block – Kir2.1 (mouse) channel inhibition; HEK293-Kir2.1, FluxOR thallium flux fluorescence; stronger effect = lower value; B-score at 10 µM; 310,000 tested, 0.85% active; AID 1672;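 active = fluorescence ratio B-score at or below minus 3 SD of library scores, with starting-brightness B-score within 2 SD, cut at about -4.2 in these data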;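 note: channel flux triggered by added potassium and thallium sulfate stimulus; B-score of peak minus minimum fluorescence over baseline after thallium stimulus; more negative B-score means stronger Kir2.1 block with less thallium influx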
KCNQ1 pot – human KCNQ1 channel potentiation or activation. B-score at 10 µM. CHO-K1 KCNQ1, thallium flux FluxOR fluorescence; stronger effect = higher value. P51787. 310,000 tested, 0.35% active;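 active = fluorescence ratio B-score, a plate-corrected score, at least three library SD, with initial intensity B-score within 5 SD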
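Assay system: CHO-K1 cells stably expressing KCNQ1. Medium: assay buffer for compound exposure, DMSO matched across wells. Timing: 37 °C overnight plating, 90-min dark dye load, 20-min compound pretreatment. Signal: kinetic FluxOR fluorescence, 10 s baseline plus 110 s post-stimulus.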
KCNK3 block – human KCNK3 channel inhibition, primary screen; O14649; CHO-KCNK3 thallium flux, FluxOR fluorescence; stronger effect = lower value; B-score at 10 µM; 340,000 tested, 0.84% active; AID 602410;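 active = B-score under library mean minus 4 SD, starting fluorescence ratio at most library mean plus 5 SD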;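 note: more negative B-score means stronger inhibition of thallium flux through KCNK3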
Target sequence (O14649 whole entry, looked up): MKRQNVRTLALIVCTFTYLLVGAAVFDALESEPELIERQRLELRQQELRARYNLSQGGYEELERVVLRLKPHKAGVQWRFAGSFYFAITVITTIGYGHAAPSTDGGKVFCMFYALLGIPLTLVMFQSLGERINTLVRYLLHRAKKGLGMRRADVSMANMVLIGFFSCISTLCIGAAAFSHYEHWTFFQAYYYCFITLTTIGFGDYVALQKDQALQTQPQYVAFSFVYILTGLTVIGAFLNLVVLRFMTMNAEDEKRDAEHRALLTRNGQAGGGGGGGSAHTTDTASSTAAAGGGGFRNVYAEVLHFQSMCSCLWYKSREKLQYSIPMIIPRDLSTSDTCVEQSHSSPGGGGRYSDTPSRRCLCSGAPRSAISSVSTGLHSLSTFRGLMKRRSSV
KCNK9 block conf – confirmation of human KCNK9 potassium channel inhibitors; shares compounds with KCNK9 inh; HEK293 KCNK9 cells, FluxOR thallium flux fluorescence; inhibition, % at 10 µM; 4,900 tested, 43% active; AID 492992;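 active = thallium signal inhibited by more than 5 SD of the compound-free buffer control wells, on both duplicate plates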;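 note: 0% = assay buffer control wells without compound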
Kir21 sel – mouse Kir2.1 off-target activity of KCNK9 modulators | shares compounds with KCNK9 inh | Kir2.1 cells, FluxOR thallium flux fluorescence | inhibition, % at 10 µM | 4,900 tested, 4% active | AID 492993;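 active = thallium signal drop more than 5 SD beyond the mean of the no-compound control wells, seen in both duplicate plates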;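 note: signal is fluorescence rise after thallium addition divided by baseline fluorescence; plate controls were assay buffer only for no effect and full block by chlorpromazine control for full effect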
KCNK9 uninduced – second counter-screen for KCNK9 modulators: effect in non-induced cells | shares compounds with KCNK9 inh | non-induced KCNK9-HEK293, FluxOR thallium flux | inhibition, % at 10 µM | AID 492997 | 4,900 tested, 40% active;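 active = thallium signal drop beyond 5 SD of the untreated control mean, on both duplicate plates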;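 note: plate controls were buffer only IC0 wells for no effect and SID17386958 at its maximal inhibitory level for full effect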
Numbers without * were called inactive; i = inactive; nt = no result given. An excerpt weighted towards active compounds, which were near 3.7% of everything screened.

SMILES	KCNK9 inh	KCNQ1 inh	hERG rescue	Kir21 block	KCNQ1 pot	KCNK3 block	KCNK9 block conf	Kir21 sel	KCNK9 uninduced
CN(C)CCCNCC(=O)c1c(-c2ccccc2)n(C)c2ccccc12	i	i	-6	-0.02	i	i	nt	nt	nt
CCOCCCNC(=S)N1CCCN(c2nc3cc(C)c(C)cc3cc2C#N)CC1	i	i	-21	-0.15	i	i	i	i	i
O=C(Nc1cccc(NC(=O)c2cc([N+](=O)[O-])ccc2Cl)n1)c1cc([N+](=O)[O-])ccc1Cl	-8.2*	i	-12	-0.46	i	-9.9*	i	i	26%*
COc1cccc(COCCN2CCN(S(=O)(=O)c3ccc(C)cc3)CCC2=O)c1	i	i	-6	-2.1	i	i	i	i	i
COc1cc(OC)c2c(O)c3c(c(-c4c5c(c(O)c6c(OC)cc(OC)cc46)CO[C@@H](C)[C@H]5O)c2c1)[C@H](O)[C@H](C)OC3	i	i	-6	-1.4	i	i	i	i	i
CCc1cccc(CC)c1NC(=O)COC(=O)c1cccc(S(=O)(=O)N2CCc3ccccc3C2)c1	-9.1*	i	-7	-2.6	i	i	56%*	i	34%*
COc1cc(Cl)c(C)cc1NC(=O)CSc1cc(Cl)ccc1Cl	-9.8*	i	-25	-0.34	i	i	56%*	i	44%*
CCOc1ccc(Cc2n[nH]c(=S)n2Cc2ccccc2)cc1	-15*	i	-11	-0.37	i	i	32%*	i	34%*
O=C(c1ccc(Cn2cc(Br)cn2)cc1)N1N=C(C(F)F)CC1(O)C(F)F (configuration not stated)	i	i	-11	2.7	i	i	nt	nt	nt
CCCCSc1nc(SCC(=O)NCc2ccco2)c2c3c(sc2n1)COC(C)(CC)C3 (configuration not stated)	i	i	-21	-1.3	i	i	i	i	i
Cn1c2ccccc2c(=O)c2cc(C#Cc3cccc(N)c3)ccc21	nt	nt	nt	nt	nt	i	nt	nt	nt
COc1cc(NS(=O)(=O)c2ccc(NC(=O)Cc3ccccc3)cc2)nc(OC)n1	i	i	-6	0.82	i	i	nt	nt	nt
O=C1c2ccccc2C2=Nc3ccccc3SC(c3ccc(Cl)cc3)C12 (configuration not stated)	-13*	i	-12	0.01	i	i	46%*	i	34%*
N/C(CC(=O)Nc1ccc(F)cc1F)=N\OC(=O)c1cccs1	i	i	-6	0.18	i	i	i	i	i
N#Cc1nc(COc2ccccc2F)oc1N1CCCCCC1	nt	nt	nt	nt	nt	i	nt	nt	nt
COc1cccc(N(CC(=O)NC2CC3CCC2C3)S(=O)(=O)c2ccccc2)c1 (configuration not stated)	i	i	-8	-0.11	i	i	nt	nt	nt
Cn1c(=O)c(C(=O)NCCCc2ccccc2)c(O)c2ccccc21	i	i	-1	-0.71	i	i	i	i	28%*
COc1cc2c(cc1OC)C(C)N(C(=O)c1ccc(Cl)c(S(=O)(=O)N3CCCCC3)c1)CC2 (configuration not stated)	-11*	i	-7	0.16	i	i	32%*	i	i
O=C1CCC(/C=C/c2ccccc2)=NN1Cc1ccc(F)cc1	i	i	-10	2.3	i	i	i	i	i
CC(C)OCCCn1c(=NC(=O)c2cccs2)c(C#N)cc2c(=O)n3ccccc3nc21	-8.5*	i	-11	0.15	i	i	26%*	i	33%*
CC12COC3(C(=O)Nc4ccc5ccccc5c4)CC1CCC32C (configuration not stated)	i	i	-1	0.6	i	i	i	i	i
O=C(Nc1ccc2nc(-c3cccs3)[nH]c2c1)c1cccs1	-10*	i	-7	1.9	i	i	56%*	i	i
Cc1ccc(-c2nnc(-c3ccc(NC(=O)Cc4cccs4)cc3)o2)cc1	i	i	0	-0.76	i	i	nt	nt	nt
Cc1ccc(C(=O)CSc2nc3ccccc3c(=O)n2-c2ccccc2)s1	i	i	-3	-0.44	i	i	nt	nt	nt
CCc1ccc(S(=O)(=O)Nc2cccc(-c3ccc4nnc(C)n4n3)c2)s1	i	i	-8	0.26	i	i	nt	nt	nt
SMILES	KCNK9 inh	KCNQ1 inh	hERG rescue	Kir21 block	KCNQ1 pot	KCNK3 block	KCNK9 block conf	Kir21 sel	KCNK9 uninduced
O=C(Cc1cccc2ccccc12)N/N=C/c1ccc2cccc(O)c2n1	i	i	-7	0.83	i	i	nt	nt	nt
CCC(=O)c1ccccc1OCCN1CCN(Cc2ccccc2)CC1	i	i	-8	-3.6	i	i	i	i	i
NS(=O)(=O)c1ccc(NC(=O)COC(=O)CN2C(=O)C3CC=CCC3C2=O)cc1 (configuration not stated)	nt	nt	nt	nt	nt	i	nt	nt	nt
Cc1ccc(CCc2nnc(SCC(=O)Nc3cccc(Cl)c3)n2-c2ccccc2)o1	i	i	-8	-0.52	i	i	i	i	i
COc1ccccc1OCCOCCOc1c(C)cc(C)cc1Br	i	i	-6	1.6	i	i	i	i	i
OCC1(Cc2ccccc2C(F)(F)F)CCN(Cc2ccccc2)CC1	i	i	-17	-0.25	i	i	i	i	i
C=CCCC(=O)Nc1nc(C)c(-c2csc(Nc3cc(OC)ccc3OC)n2)s1	-8.7*	i	-4	1.3	i	i	56%*	i	28%*
O=C(N/N=C/c1ccc(O)c(Br)c1)c1cc2c(ccc3ccccc32)o1	i	i	-4	-0.08	i	i	nt	nt	nt
Cc1ccc(C(=O)N2C(=S)C(c3ccc(F)cc3)=NC23CCN(C)CC3)cc1	i	i	-17	0.03	i	i	i	i	i
CCc1nc(SCC(=O)Nc2cc(C)on2)c2c(=O)n(C)c(=O)n(C)c2n1	i	i	-9	0.31	i	i	nt	nt	nt
